Measurements reported in ChEMBL document CHEMBL4834429, “Discovery of Nanomolar Melanocortin-3 Receptor (MC3R)-Selective Small Molecule Pyrrolidine Bis-Cyclic Guanidine Agonist Compounds Via a High-Throughput "Unbiased" Screening Campaign” (J Med Chem, 2021).

How the values were obtained:
Format in all cases: functional, cell-based
[1] = target: Melanocyte-stimulating hormone receptor (Mus musculus, UniProt Q01727); experiment: Agonist activity at mouse melanocortin receptor 1 expressed in HEK293 cells assessed as stimulation of intracellular cAMP accumulation incubated for 24 hrs by beta-galactosidase reporter gene assay
Melanocyte-stimulating hormone receptor, sequence (Q01727 whole entry): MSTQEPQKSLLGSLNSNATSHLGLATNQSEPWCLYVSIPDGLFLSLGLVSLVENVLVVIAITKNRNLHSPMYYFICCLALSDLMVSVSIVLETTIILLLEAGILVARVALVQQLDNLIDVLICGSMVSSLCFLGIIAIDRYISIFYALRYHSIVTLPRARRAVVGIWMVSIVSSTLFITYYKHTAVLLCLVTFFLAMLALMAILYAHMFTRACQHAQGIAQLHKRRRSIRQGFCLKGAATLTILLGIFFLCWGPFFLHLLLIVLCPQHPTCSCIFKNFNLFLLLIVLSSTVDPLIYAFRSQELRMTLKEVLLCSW

[2] = target: Melanocortin receptor 3 (Mus musculus) (UniProt P33033); experiment: Agonist activity at mouse melanocortin receptor 3 expressed in HEK293 cells assessed as stimulation of intracellular cAMP accumulation at 10 uM incubated for 24 hrs by beta-galactosidase reporter gene assay relative to control
Melanocortin receptor 3 (Mus musculus), sequence (P33033 whole entry): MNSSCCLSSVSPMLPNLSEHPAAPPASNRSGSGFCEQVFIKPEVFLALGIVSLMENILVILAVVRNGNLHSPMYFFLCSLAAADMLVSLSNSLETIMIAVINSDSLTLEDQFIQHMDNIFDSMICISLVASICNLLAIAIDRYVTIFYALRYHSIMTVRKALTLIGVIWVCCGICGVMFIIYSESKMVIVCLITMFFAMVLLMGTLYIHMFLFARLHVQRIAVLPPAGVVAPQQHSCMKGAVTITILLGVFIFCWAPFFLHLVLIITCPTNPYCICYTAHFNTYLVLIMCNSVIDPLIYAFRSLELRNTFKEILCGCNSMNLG
Summary of the method: (§1)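 After lysis, ONPG hydrolysis was read at 405 nm and normalized to Bradford protein and maximal NDP-MSH response. Duplicates, ≥3 independent experiments; 100 μM dropped from fits where toxic.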

Melanocortin receptor 5 = Melanocortin receptor 5 (Mus musculus, UniProt P41149); experiment: Agonist activity at mouse melanocortin receptor 5 expressed in HEK293 cells assessed as stimulation of intracellular cAMP accumulation incubated for 24 hrs by beta-galactosidase reporter gene assay
Melanocortin receptor 5, sequence (P41149 whole entry): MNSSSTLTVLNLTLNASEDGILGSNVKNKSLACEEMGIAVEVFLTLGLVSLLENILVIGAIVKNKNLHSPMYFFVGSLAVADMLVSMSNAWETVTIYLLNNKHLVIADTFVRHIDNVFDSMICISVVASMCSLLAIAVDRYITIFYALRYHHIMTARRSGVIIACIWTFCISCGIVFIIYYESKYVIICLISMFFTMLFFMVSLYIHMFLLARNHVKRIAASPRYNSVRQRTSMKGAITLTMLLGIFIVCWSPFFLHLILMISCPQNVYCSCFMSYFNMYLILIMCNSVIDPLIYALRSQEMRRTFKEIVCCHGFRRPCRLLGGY

Melanocortin receptor 3 [3] = target: T1, Melanocortin receptor 3 (Mus musculus, UniProt P33033); experiment: Agonist activity at mouse melanocortin receptor 3 expressed in HEK293 cells assessed as stimulation of intracellular cAMP accumulation incubated for 24 hrs by beta-galactosidase reporter gene assay
T1 sequence (P33033 whole entry): as the sequence (P33033 whole entry) above

[4] = target: Melanocortin receptor 4 (Mus musculus) (UniProt P56450); experiment: Agonist activity at mouse melanocortin receptor 4 expressed in HEK293 cells assessed as stimulation of intracellular cAMP accumulation at 10 uM incubated for 24 hrs by beta-galactosidase reporter gene assay relative to control; summary of the method: as §1
Melanocortin receptor 4 (Mus musculus), sequence (P56450 whole entry): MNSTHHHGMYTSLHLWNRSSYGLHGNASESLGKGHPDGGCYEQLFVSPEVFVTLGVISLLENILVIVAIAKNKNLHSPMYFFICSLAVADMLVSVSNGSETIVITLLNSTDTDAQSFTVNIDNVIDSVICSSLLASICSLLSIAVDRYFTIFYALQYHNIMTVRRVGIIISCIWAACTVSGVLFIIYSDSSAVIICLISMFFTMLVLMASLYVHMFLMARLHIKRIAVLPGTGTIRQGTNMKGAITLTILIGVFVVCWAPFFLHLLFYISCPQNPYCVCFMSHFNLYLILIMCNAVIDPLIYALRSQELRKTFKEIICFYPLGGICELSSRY

Melanocortin receptor 4 [5] = target: T2, Melanocortin receptor 4 (Mus musculus, UniProt P56450); experiment: Antagonist activity at mouse melanocortin receptor 4 expressed in HEK293 cells assessed as inhibition of NDP-MSH-induced intracellular cAMP accumulation incubated for 24 hrs by beta-galactosidase reporter gene assay; details: read-out: pA2 (converted)
T2 sequence (P56450 whole entry): as above

Melanocortin receptor 3 [6] = target: T1, Melanocortin receptor 3; experiment: Antagonist activity at mouse melanocortin receptor 3 expressed in HEK293 cells assessed as inhibition of NDP-MSH-induced intracellular cAMP accumulation incubated for 24 hrs by beta-galactosidase reporter gene assay
[7] = target: Melanocyte-stimulating hormone receptor (Mus musculus) (UniProt Q01727); experiment: Agonist activity at mouse melanocortin receptor 1 expressed in HEK293 cells assessed as stimulation of intracellular cAMP accumulation at 10 uM incubated for 24 hrs by beta-galactosidase reporter gene assay relative to control; summary of the method: as §1
Melanocyte-stimulating hormone receptor (Mus musculus), sequence (Q01727 whole entry, looked up): as the sequence (Q01727 whole entry) above

Melanocortin receptor 4 [8] = target: T2, Melanocortin receptor 4; experiment: Agonist activity at mouse melanocortin receptor 4 expressed in HEK293 cells assessed as stimulation of intracellular cAMP accumulation incubated for 24 hrs by beta-galactosidase reporter gene assay; summary of the method: as §1
[9] = target: Melanocortin receptor 5 (Mus musculus) (UniProt P41149); experiment: Agonist activity at mouse melanocortin receptor 5 expressed in HEK293 cells assessed as stimulation of intracellular cAMP accumulation at 10 uM incubated for 24 hrs by beta-galactosidase reporter gene assay relative to control; details: filed as agonist, time 6.0 hrs, in the assay text read “6 hrs” for “24 hrs”; summary of the method: as §1
Melanocortin receptor 5 (Mus musculus), sequence (P41149 whole entry): as the sequence (P41149 whole entry) above

EC50 [1] [nM]	Emax ([2]; filed as agonist) [%]	EC50 (Melanocortin receptor 5) [nM]	EC50 (Melanocortin receptor 3 [3]) [nM]	Emax ([4]; filed as agonist) [%]	Compound	further results
29100	68	600			CC(C)[C@@H]1CNC(=N)N1C[C@@H]1CCCN1C[C@@H](Cc1ccccc1)N1C[C@@H](C(C)C)N(CC2CCC(C(C)(C)C)CC2)C1=N (stereo not given in full)	
500	75	530		65	CCC[C@@H]1CN([C@H](CC2CCCCC2)CN2CCC[C@H]2CN2C(=N)NC[C@H]2CC(C)C)C(=N)N1CC1CCC(C(C)(C)C)CC1 (stereo not given in full)	
200		600	370	49	CC(C)[C@@H]1CNC(=N)N1C[C@@H]1CCCN1C[C@@H](CC1CCCCC1)N1C[C@@H]([C@@H](C)O)N(CC23CC4CC(CC(C4)C2)C3)C1=N	Kb (Melanocortin receptor 4 [5]): 1580 nM
15500	67	440			CC(C)C[C@@H]1CNC(=N)N1C[C@@H]1CCCN1C[C@@H](Cc1ccccc1)N1C[C@@H](C(C)C)N(CC23CC4CC(CC(C4)C2)C3)C1=N	EC50 (Melanocortin receptor 4 [8]): 8200 nM
440		180	360	75	CC(C)[C@@H]1CNC(=N)N1C[C@@H]1CCCN1C[C@@H](Cc1ccccc1)N1C[C@@H]([C@@H](C)O)N(CC23CC4CC(CC(C4)C2)C3)C1=N	EC50 (Melanocortin receptor 4 [8]): 580 nM; Kb (Melanocortin receptor 4 [5]): 1580 nM
	51	1040		40	CCC[C@@H]1CN([C@H](CC2CCCCC2)CN2CCC[C@H]2CN2C(=N)NC[C@H]2C(C)C)C(=N)N1CCCC(C)C	Emax ([7]; filed as agonist): 51%
300		580	3700	40	CC(C)[C@@H]1CNC(=N)N1C[C@@H]1CCCN1C[C@@H](CC1CCCCC1)N1C[C@@H](C(C)C)N(CC23CC4CC(CC(C4)C2)C3)C1=N	
		1850		51	CC(C)CCCN1C(=N)N([C@H](CC2CCCCC2)CN2CCC[C@H]2CN2C(=N)NC[C@H]2CC(C)C)C[C@H]1C(C)C	Emax ([7]; filed as agonist): 50%; Emax [2]: 33%
47800		660	4000	54	CC(C)[C@@H]1CNC(=N)N1C[C@@H]1CCCN1C[C@@H](Cc1ccccc1)N1C[C@@H](C(C)C)N(CC23CC4CC(CC(C4)C2)C3)C1=N	
	67	470		51	CCC[C@@H]1CN([C@H](CC2CCCCC2)CN2CCC[C@H]2CN2C(=N)NC[C@H]2CC(C)C)C(=N)N1CC12CC3CC(CC(C3)C1)C2	Emax ([7]; filed as agonist): 70%
2300	58	1800			CCC[C@@H]1CN([C@H](CC2CCCCC2)CN2CCC[C@H]2CN2C(=N)NC[C@H]2CC(C)C)C(=N)N1CCCC(C)C	EC50 (Melanocortin receptor 4 [8]): 6700 nM

Second part, the compound before the results:

Compound	EC50 [1] [nM]	Emax ([2]; filed as agonist) [%]	EC50 (Melanocortin receptor 5) [nM]	EC50 (Melanocortin receptor 3 [3]) [nM]	Emax ([4]; filed as agonist) [%]	further results
CC(C)[C@@H]1CNC(=N)N1C[C@@H]1CCCN1C[C@@H](CC1CCCCC1)N1C[C@@H]([C@@H](C)O)N(CC2CCC(C(C)(C)C)CC2)C1=N (stereo not given in full)	300		150	220	41	Kb (Melanocortin receptor 4 [5]): 1260 nM
CC(C)[C@@H]1CNC(=N)N1C[C@@H]1CCCN1C[C@@H](Cc1ccccc1)N1C[C@@H]([C@@H](C)O)N(CC2CCC(C(C)(C)C)CC2)C1=N (stereo not given in full)	600		490	420		Kb (Melanocortin receptor 4 [5]): 316 nM
CC(C)[C@@H]1CNC(=N)N1C[C@@H]1CCCN1C[C@@H](CC1CCCCC1)N1C[C@@H](C(C)C)N(CC2CCC(C(C)(C)C)CC2)C1=N (stereo not given in full)	290		510	4300		Emax [4]: 28%
CCC[C@@H]1CN([C@H](Cc2ccccc2)CN2CCC[C@H]2CN2C(=N)NC[C@H]2C(C)C)C(=N)N1CCCC(C)C	22900		2030		41	EC50 (Melanocortin receptor 3 [6]): > 100 µM
CC(C)C[C@@H]1CNC(=N)N1C[C@@H]1CCCN1C[C@@H](CC1CCCCC1)N1C[C@@H](C(C)C)N(CC2CCC(C(C)(C)C)CC2)C1=N (stereo not given in full)		69	560			Emax ([7]; filed as agonist): 54%; Kb (Melanocortin receptor 4 [5]): 3160 nM
CC(C)C[C@@H]1CNC(=N)N1C[C@@H]1CCCN1C[C@@H](CC1CCCCC1)N1C[C@@H]([C@@H](C)O)N(CC23CC4CC(CC(C4)C2)C3)C1=N	330		340	240	55	EC50 (Melanocortin receptor 4 [8]): 650 nM
CCC[C@@H]1CN([C@H](Cc2ccccc2)CN2CCC[C@H]2CN2C(=N)NC[C@H]2CC(C)C)C(=N)N1CC12CC3CC(CC(C3)C1)C2	7000	74	610			EC50 (Melanocortin receptor 4 [8]): 1330 nM
CC(C)CCCN1C(=N)N([C@H](Cc2ccccc2)CN2CCC[C@H]2CN2C(=N)NC[C@H]2C(C)C)C[C@H]1C(C)C	10200		1600			EC50 (Melanocortin receptor 3 [6]): > 100 µM; Emax [4]: 21%
CC(C)CCCN1C(=N)N([C@H](Cc2ccccc2)CN2CCC[C@H]2CN2C(=N)NC[C@H]2C(C)C)C[C@H]1[C@@H](C)O						Emax ([7]; filed as agonist): 51%; EC50 (Melanocortin receptor 3 [6]): > 100 µM; Emax [9]: 40%
CC(C)CCCN1C(=N)N([C@H](CC2CCCCC2)CN2CCC[C@H]2CN2C(=N)NC[C@H]2C(C)C)C[C@H]1C(C)C	6100	51	1700		51	
O=C(N[C@@H](Cc1ccc(Cl)cc1)C(=O)N1CCC(Cn2cncn2)(C2CCCCC2)CC1)[C@H]1Cc2ccccc2CN1						EC50 (Melanocortin receptor 4 [8]): 0.9 nM
CCC[C@@H]1CN([C@H](Cc2ccccc2)CN2CCC[C@H]2CN2C(=N)NC[C@H]2CC(C)C)C(=N)N1CC1CCC(C(C)(C)C)CC1 (stereo not given in full)		73	480			Emax [7]: 38%; Emax [4]: 28%
CC(C)C[C@@H]1CNC(=N)N1C[C@@H]1CCCN1C[C@@H](CC1CCCCC1)N1C[C@@H]([C@@H](C)O)N(CC2CCC(C(C)(C)C)CC2)C1=N (stereo not given in full)	300		140	210	45	EC50 (Melanocortin receptor 4 [8]): 270 nM
CC(C)CCCN1C(=N)N([C@H](CC2CCCCC2)CN2CCC[C@H]2CN2C(=N)NC[C@H]2C(C)C)C[C@H]1[C@@H](C)O	700		740	5200		
CC(C)C[C@@H]1CNC(=N)N1C[C@@H]1CCCN1C[C@@H](Cc1ccccc1)N1C[C@@H](C(C)C)N(CC2CCC(C(C)(C)C)CC2)C1=N (stereo not given in full)	6800	62	560			
CC(C)C[C@@H]1CNC(=N)N1C[C@@H]1CCCN1C[C@@H](Cc1ccccc1)N1C[C@@H]([C@@H](C)O)N(CC2CCC(C(C)(C)C)CC2)C1=N (stereo not given in full)			530	310		Emax ([7]; filed as agonist): 58%
CC(C)C[C@@H]1CNC(=N)N1C[C@@H]1CCCN1C[C@@H](Cc1ccccc1)N1C[C@@H]([C@@H](C)O)N(CC23CC4CC(CC(C4)C2)C3)C1=N			810	360	58	Emax ([7]; filed as agonist): 41%; Kb (Melanocortin receptor 4 [5]): 1580 nM
CC(C)CCCN1C(=N)N([C@H](CC2CCCCC2)CN2CCC[C@H]2CN2C(=N)NC[C@H]2CC(C)C)C[C@H]1[C@@H](C)O	7300	58	630		10	
CSCC[C@H](NC(=O)[C@H](CO)NC(=O)[C@H](Cc1ccc(O)cc1)NC(=O)[C@@H](N)CO)C(=O)N[C@@H](CCC(=O)O)C(=O)N[C@@H](Cc1c[nH]cn1)C(=O)N[C@@H](Cc1ccccc1)C(=O)N[C@@H](CCCN=C(N)N)C(=O)N[C@@H](Cc1c[nH]c2ccccc12)C(=O)NCC(=O)N[C@@H](CCCCN)C(=O)N1CCC[C@H]1C(=O)N[C@H](C(=O)O)C(C)C			0.7			EC50 (Melanocortin receptor 4 [8]): 1.6 nM
CC(C)CCCN1C(=N)N([C@H](Cc2ccccc2)CN2CCC[C@H]2CN2C(=N)NC[C@H]2CC(C)C)C[C@H]1C(C)C			1260		10	
CC(C)C[C@@H]1CNC(=N)N1C[C@@H]1CCCN1C[C@@H](CC1CCCCC1)N1C[C@@H](C(C)C)N(CC23CC4CC(CC(C4)C2)C3)C1=N	570	70	500		50	
CCC[C@@H]1CN([C@H](CC2CCCCC2)CN2CCC[C@H]2CN2C(=N)NC[C@H]2C(C)C)C(=N)N1CC1CCC(C(C)(C)C)CC1 (stereo not given in full)			540	350	50	Emax ([7]; filed as agonist): 51%; Kb (Melanocortin receptor 4 [5]): 1580 nM
CCC[C@@H]1CN([C@H](Cc2ccccc2)CN2CCC[C@H]2CN2C(=N)NC[C@H]2C(C)C)C(=N)N1CC1CCC(C(C)(C)C)CC1 (stereo not given in full)	2300		940	6200		Emax [4]: 27%
CC(C)CCCN1C(=N)N([C@H](Cc2ccccc2)CN2CCC[C@H]2CN2C(=N)NC[C@H]2CC(C)C)C[C@H]1[C@@H](C)O						Emax ([7]; filed as agonist): 62%; EC50 (Melanocortin receptor 3 [6]): > 100 µM; Emax [9]: 77%
